pIC50: −log10 of the molar value. Active and inactive are the calls of the source. No cut-off for these calls is given here.
Key:
[1] = AUC (0 to infinity) in rhesus monkey at 1 mg/kg, po administered as single dose; type: ADME, organism-based, Macaca mulatta; set-up: dose 1 mg/kg, route oral, time infinity; settings: plasma
[2] = Plasma concentration in Sprague-Dawley rat at 10 mg/kg, po after 2 hrs; type: ADME, organism-based; set-up: dose 10 mg/kg, route oral
Outline: (§1)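 Male SD rats (7-10 weeks, 200-400 g) dosed orally at 10 mg/kg in 0.5% methylcellulose; at 2 h aortic blood taken under isoflurane. Plasma, brain homogenate (sonicated in water) and CSF deproteinized with 3-fold ethanol plus internal standard, -20 °C 20 min, centrifuged; LC/MS/MS with relative calibration curve. Mean, n = 2-3.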

Mus musculus [3] = assay: Reduction in body weight in moderately high fat diet-induced obese Y5 receptor-deficient mouse model at 3 mg/kg, po BID 15 days; type: functional, organism-based; set-up: dose 3 mg/kg
[4] = Plasma clearance in rhesus monkey plasma at 0.3 mg/kg, iv administered as single dose; type: ADME, organism-based, Macaca mulatta; set-up: dose 0.3 mg/kg, route intravenous
[5] = Bioavailability in Sprague-Dawley rat at 1 mg/kg, iv and 1 mg/kg, po administered as single dose; type: ADME, organism-based; settings: in vivo
Canis familiaris [6] = assay: Cardiotoxicity in Beagle dog assessed as change in femoral blood flow at 5 mg/kg, iv; type: toxicity, organism-based, Canis lupus familiaris; set-up: dose 5 mg/kg, route intravenous; settings: in vivo
Rattus norvegicus [7] = assay: Inhibition of D-[Trp34]NPY-induced acute food intake in Sprague-Dawley rat at 1 mg/kg, po pretreated 2 hrs prior to D-[Trp34]NPY challenge measured after 2 hrs; type: functional
Outline: (§2)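 SD rats (10-15 weeks) with stereotaxic third-ventricle cannula, tested ≥1 wk post-surgery in light cycle. Oral dose in 0.5% methylcellulose, then 2 h later D-Trp34NPY 1 µg/0.4 µL in aCSF into third ventricle; food intake over 2 h. Mean ± SEM, n = 5-9; Dunnett's test versus agonist-only group.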

Cerebrospinal fluid = assay: Drug level in Sprague-Dawley rat cerebrospinal fluid at 10 mg/kg, po after 2 hrs; type: ADME, organism-based; set-up: dose 10 mg/kg, route oral; settings: in vivo, 2 h; outline: as §1
[8] = Bioavailability in rhesus monkey at 1 mg/kg, po and 0.3 mg/kg, iv administered as single dose; type: ADME, organism-based, Macaca mulatta; settings: in vivo
[9] = Volume of distribution at steady state in rhesus monkey at 1 mg/kg, po and 0.3 mg/kg, iv administered as single dose; type: ADME, organism-based, Macaca mulatta; settings: in vivo, read-out: Vdss
[10] = biological target: Neuropeptide Y receptor type 4 (Homo sapiens, UniProt P50391); assay: Binding affinity to human neuropeptide Y4 receptor
Chain of Neuropeptide Y receptor type 4 (P50391 whole entry): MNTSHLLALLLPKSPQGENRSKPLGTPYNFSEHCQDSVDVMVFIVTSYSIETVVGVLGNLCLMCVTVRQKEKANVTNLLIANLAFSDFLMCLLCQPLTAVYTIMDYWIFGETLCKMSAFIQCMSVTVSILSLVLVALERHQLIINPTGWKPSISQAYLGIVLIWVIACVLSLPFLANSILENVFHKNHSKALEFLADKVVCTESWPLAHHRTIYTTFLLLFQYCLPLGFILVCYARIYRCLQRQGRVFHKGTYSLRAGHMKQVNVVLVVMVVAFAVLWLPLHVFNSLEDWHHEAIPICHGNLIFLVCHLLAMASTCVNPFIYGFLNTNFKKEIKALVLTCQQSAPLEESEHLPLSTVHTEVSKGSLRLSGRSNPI

Rattus norvegicus [11] = assay: Inhibition of D-[Trp34]NPY-induced acute food intake in Sprague-Dawley rat at 0.1 mg/kg, po pretreated 2 hrs prior to D-[Trp34]NPY challenge measured after 2 hrs; type: functional; outline: as §2
[12] = Cmax in Sprague-Dawley rat at 1 mg/kg, iv and 1 mg/kg, po administered as single dose; type: ADME, organism-based; settings: in vivo
Mus musculus [13] = assay: Reduction in body weight in moderately high fat diet-induced obese C57BL/6J mouse model at 10 mg/kg, po qid for 5 days followed by BID for 15 days; type: functional, organism-based; set-up: dose 10 mg/kg
[14] = AUC (0 to infinity) in Sprague-Dawley rat at 1 mg/kg, po administered as single dose; type: ADME, organism-based; set-up: time infinity, dose 1 mg/kg, route oral; settings: plasma
[15] = biological target: T1, Neuropeptide Y receptor type 2 (Homo sapiens, UniProt P49146); assay: Binding affinity to human neuropeptide Y2 receptor
T1 sequence (P49146 whole entry): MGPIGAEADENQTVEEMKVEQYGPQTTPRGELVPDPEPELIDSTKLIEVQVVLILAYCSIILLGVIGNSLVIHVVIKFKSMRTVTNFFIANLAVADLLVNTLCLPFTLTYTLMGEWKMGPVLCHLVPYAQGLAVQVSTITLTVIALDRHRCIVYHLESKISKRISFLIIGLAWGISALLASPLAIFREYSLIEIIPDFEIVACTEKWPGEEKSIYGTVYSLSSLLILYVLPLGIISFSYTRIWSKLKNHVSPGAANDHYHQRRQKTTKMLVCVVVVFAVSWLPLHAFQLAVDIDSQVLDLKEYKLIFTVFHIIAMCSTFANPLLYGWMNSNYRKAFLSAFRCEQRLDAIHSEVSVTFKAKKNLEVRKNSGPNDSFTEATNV

Canis familiaris [16] = assay: Cardiotoxicity in Beagle dog assessed as adverse events at 2 mg/kg, iv; type: toxicity, organism-based, Canis lupus familiaris; set-up: dose 2 mg/kg, route intravenous; settings: in vivo
Rattus norvegicus [17] = assay: Inhibition of D-[Trp34]NPY-induced acute food intake in Sprague-Dawley rat at 0.3 mg/kg, po pretreated 2 hrs prior to D-[Trp34]NPY challenge measured after 2 hrs; type: functional; outline: as §2
[18] = Plasma clearance in Sprague-Dawley rat plasma at 1 mg/kg, iv administered as single dose; type: ADME, organism-based; set-up: dose 1 mg/kg, route intravenous
Canis familiaris [19] = assay: Cardiotoxicity in Beagle dog assessed as change in cardiac output pressure at 5 mg/kg, iv; type: toxicity, organism-based, Canis lupus familiaris, Heart; set-up: dose 5 mg/kg, route intravenous; settings: in vivo
[20] = Ratio of drug level from brain to plasma in Sprague-Dawley rat at 10 mg/kg, po after 2 hrs; type: ADME, organism-based; set-up: dose 10 mg/kg, route oral; outline: as §1
[21] = Cmax in Beagle dog at 5 mg/kg, iv; type: ADME, organism-based, Canis lupus familiaris; set-up: dose 5 mg/kg, route intravenous; settings: in vivo
[22] = biological target: T2, Neuropeptide Y receptor type 1 (Homo sapiens, UniProt P25929); assay: Binding affinity to human neuropeptide Y1 receptor
T2 sequence (P25929 whole entry): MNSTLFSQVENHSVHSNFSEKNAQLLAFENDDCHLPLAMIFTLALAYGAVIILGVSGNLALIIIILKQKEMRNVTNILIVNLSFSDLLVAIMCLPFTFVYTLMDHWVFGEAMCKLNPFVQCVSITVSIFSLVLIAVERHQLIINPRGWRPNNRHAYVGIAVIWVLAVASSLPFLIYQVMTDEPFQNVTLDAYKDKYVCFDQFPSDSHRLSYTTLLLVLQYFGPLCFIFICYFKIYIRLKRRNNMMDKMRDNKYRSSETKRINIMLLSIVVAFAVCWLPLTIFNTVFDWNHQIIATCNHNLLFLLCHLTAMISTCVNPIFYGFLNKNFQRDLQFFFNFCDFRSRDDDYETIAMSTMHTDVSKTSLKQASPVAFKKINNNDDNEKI

[23] = Cmax in rhesus monkey at 1 mg/kg, po and 0.3 mg/kg, iv administered as single dose; type: ADME, organism-based, Macaca mulatta; settings: in vivo
[24] = Volume of distribution at steady state in Sprague-Dawley rat at 1 mg/kg, iv and 1 mg/kg, po administered as single dose; type: ADME, organism-based; settings: in vivo, read-out: Vdss
Canis familiaris [25] = assay: Cardiotoxicity in Beagle dog assessed as change in mean arterial pressure at 5 mg/kg, iv; type: toxicity, organism-based, Canis lupus familiaris, Artery; set-up: dose 5 mg/kg, route intravenous; settings: in vivo
Mus musculus [26] = assay: Reduction in body weight in moderately high fat diet-induced obese C57BL/6J mouse model at 3 mg/kg, po qid for 5 days followed by BID for 15 days; type: functional, organism-based; set-up: dose 3 mg/kg
[27] = Metabolic stability in rat hepatocytes assessed as hepatic clearance by serum incubation method; type: ADME, cell-based, Liver, Hepatocyte
Canis familiaris [28] = assay: Cardiotoxicity in Beagle dog assessed as change in cardiac contractility pressure at 5 mg/kg, iv; type: toxicity, organism-based, Canis lupus familiaris, Heart; set-up: dose 5 mg/kg, route intravenous; settings: in vivo
[29] = Octanol-water distribution coefficient, log D at pH 7.4; type: physicochemical
[30] = Cmax in Beagle dog at 2 mg/kg, iv; type: ADME, organism-based, Canis lupus familiaris; set-up: dose 2 mg/kg, route intravenous; settings: in vivo
Canis familiaris [31] = assay: Cardiotoxicity in Beagle dog assessed as change in left ventricular systolic pressure at 5 mg/kg, iv; type: toxicity, organism-based, Canis lupus familiaris, Heart left ventricle; set-up: dose 5 mg/kg, route intravenous; settings: in vivo
Canis familiaris [32] = assay: Cardiotoxicity in Beagle dog assessed as prolongation of QTc interval at 5 mg/kg, iv; type: toxicity, organism-based, Canis lupus familiaris; set-up: dose 5 mg/kg, route intravenous; settings: in vivo
Brain = assay: Drug level in Sprague-Dawley rat brain at 10 mg/kg, po after 2 hrs; type: ADME, organism-based; set-up: dose 10 mg/kg, route oral; settings: in vivo; outline: as §1

- AUC(0-inf) [1]: 4.6 µM·h
- concentration at 2 h [2]: 2600 nM
- clearance [4]: 8 mL/min/kg
- bioavailability [5]: 77%
- Drug uptake (Cerebrospinal fluid): 0.21 µM
- bioavailability [8]: 76%
- Vd [9]: 4.4 L/kg
- pIC50 [10]: < 5.00
- Cmax [12]: 500 nM
- AUC(0-inf) [14]: 1.8 µM·h
- pIC50 [15]: < 5.00
- clearance [18]: 20 mL/min/kg
- Kp at 2 h [20]: 2.7
- Cmax [21]: 25 µM
- pIC50 [22]: < 5.00
- Cmax [23]: 590 nM
- Vd [24]: 6.2 L/kg
- CLhep predicted [27]: 18 mL/min/kg
- logD [29]: 3.2
- Cmax [30]: 12 µM
- Drug uptake (Brain): 7 nmol/g
SMILES: C[C@@H]1NC(c2cc(C#N)ccn2)=N[C@@]1(c1ccc(F)cc1)c1ccc(F)nc1
- Activity (Mus musculus [3]): inactive
- Activity (Canis familiaris [6]): -32%
- inhibition in vivo at 1 mg/kg (Rattus norvegicus [7]): 93%
- inhibition in vivo at 0.1 mg/kg (Rattus norvegicus [11]): 5%
- Activity (Mus musculus [13]): Active
- Activity (Canis familiaris [16]): Non-toxic
- inhibition in vivo at 0.3 mg/kg (Rattus norvegicus [17]): 54%
- Activity (Canis familiaris [19]): 46%
- Activity (Canis familiaris [25]): 28%
- Activity (Mus musculus [26]): Active
- Activity (Canis familiaris [28]): 50%
- Activity (Canis familiaris [31]): 29%
- Activity (Canis familiaris [32]): 7%
